# Assay results as given in ChEMBL document CHEMBL3045942, “Design, synthesis, and anti-tobacco mosaic virus (TMV) activity of phenanthroindolizidines and their analogues” (2012).
# Assays:
# Format in all cases: functional
# Tobacco mosaic virus [1] = assay: In vivo antiviral activity against Tobacco mosaic virus (TMV) pre-inoculated Nicotiana tabacum L. leaves assessed as curative effect at 100 ug/mL measured after 3 to 4 days
# In short: (§1)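 Curative test on same-age growing Xanthi nc leaves. Whole leaves were first inoculated with TMV (6.0 × 10−3 mg mL−1), then washed with water and dried. Compound solution was smeared on the left half and solvent on the right half as control. Local lesions were counted 3–4 days after inoculation, and inhibition % was derived from mean lesion numbers. Three replicates.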
# Tobacco mosaic virus [2] = assay: Antiviral activity against Tobacco mosaic virus (TMV) inoculated in 5-6 growth stage leaf assessed as inhibition effect at 500 ug/mL at 25 degC after 72 hr by half-leaf method
# In short: (§2)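 Half-leaf assay on fresh leaves of Nicotiana tabacum var. Xanthi nc at the 5–6 growth stage. Leaves were rub-inoculated with leaf juice (TMV 5.88 × 10−2 μg mL−1) and cut in halves along the main vein. One half was immersed in compound solution and the other in double-distilled water for 20 min, then kept at 25 °C for 72 h. Inhibition % = (mean control lesions − mean treated lesions)/mean control lesions × 100. At least 3 replicates.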
# Tobacco mosaic virus [3] = assay: In vivo antiviral activity against Tobacco mosaic virus (TMV) inoculated left side of Nicotiana tabacum L. leaves assessed as inactivation effect at 500 ug/mL co-incubated with virus measured after 3 to 4 days
# In short: (§3)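 Inactivation test in N. tabacum var. Xanthi nc. Virus was mixed with an equal volume of compound solution for 30 min and the mixture inoculated on the left leaf half. The right half received a solvent–virus mixture as control. Local lesions were counted 3–4 days after inoculation. Inhibition % was calculated from mean lesion numbers of control versus treated halves. Three replicates.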
# Tobacco mosaic virus [4] = assay: In vivo antiviral activity against Tobacco mosaic virus (TMV) inoculated right side of Nicotiana tabacum L. leaves assessed as protection effect at 500 ug/mL preincubated 12 hr before viral challenge measured after 3 to 4 days
# In short: (§4)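 Protective test on same-age growing Xanthi nc tobacco leaves. Compound solution was smeared on the left half and solvent on the right half as control. After 12 h, leaves were inoculated with TMV applied by brush. Inhibition % = (mean control lesions − mean treated lesions)/mean control lesions × 100. Three replicates.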
# Tobacco mosaic virus [5] = assay: In vivo antiviral activity against Tobacco mosaic virus (TMV) inoculated left side of Nicotiana tabacum L. leaves assessed as inactivation effect at 100 ug/mL co-incubated with virus measured after 3 to 4 days; in short: as §3
# Tobacco mosaic virus [6] = assay: In vivo antiviral activity against Tobacco mosaic virus (TMV) inoculated right side of Nicotiana tabacum L. leaves assessed as protection effect at 100 ug/mL preincubated 12 hr before viral challenge measured after 3 to 4 days; in short: as §4
# Tobacco mosaic virus [7] = assay: Antiviral activity against Tobacco mosaic virus (TMV) inoculated in 5-6 growth stage leaf assessed as inhibition effect at 100 ug/mL at 25 degC after 72 hr by half-leaf method; in short: as §2
# Tobacco mosaic virus [8] = assay: In vivo antiviral activity against Tobacco mosaic virus (TMV) pre-inoculated Nicotiana tabacum L. leaves assessed as curative effect at 500 ug/mL measured after 3 to 4 days; in short: as §1
# Tobacco mosaic virus [9] = assay: Antiviral activity against Tobacco mosaic virus (TMV) assessed as inhibition at 500 ug/mL
# In short: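 Half-leaf method on fresh Nicotiana tabacum var. Xanthi nc leaves at the 5–6 growth stage. Leaves were inoculated by juice-leaf rubbing with TMV at 5.88 × 10−2 μg mL−1, then cut in halves along the main vein. Halves were immersed 20 min in compound solution or double-distilled water as control, then kept 25 °C for 72 h. Inhibition % = (mean control lesions − mean treated lesions)/mean control lesions × 100. At least 3 replicates.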
# Tobacco mosaic virus [10] = assay: Antiviral activity against Tobacco mosaic virus (TMV) assessed as inhibition at 1 ug/mL
SMILES,Activity (Tobacco mosaic virus [1]) [%],inhibition at 500 µg/mL (Tobacco mosaic virus [2]) [%],Activity (Tobacco mosaic virus [3]) [%],Activity (Tobacco mosaic virus [4]) [%],Activity (Tobacco mosaic virus [5]) [%],Activity (Tobacco mosaic virus [6]) [%],inhibition at 100 µg/mL (Tobacco mosaic virus [7]) [%],Activity (Tobacco mosaic virus [8]) [%],inhibition at 500 µg/mL (Tobacco mosaic virus [9]) [%],inhibition at 1 µg/mL (Tobacco mosaic virus [10]) [%]
COc1ccc2c3c(c4cc(OC)c(OC)cc4c2c1)CN1CCC[C@H]1[C@H]3O,17.2,45.2,32.4,41.3,0,24.5,29.6,40,–,–
COc1ccc2c3c(c4cc(OC)c(OC)cc4c2c1)CN1CCC[C@@H]1[C@@H]3O,27.8,47.7,51.2,54.4,33.3,30.2,33.1,56.2,–,–
COc1ccc2c3c(c4cc(OC)c(OC)cc4c2c1)CN1CCC[C@H]1C3,43.7,71.2,59.8,70.2,40.3,51.3,50,65.1,–,–
COc1ccc2c3c(c4cc(OC)c(OC)cc4c2c1)CN1CCC[C@@H]1C3,24.5,56.5,48.9,60.5,23.6,31.7,32.9,44.7,–,–
COc1cc2c3c(c4cc(OC)c(OC)cc4c2cc1OC)[C@@H](O)[C@H]1CCCN1C3,32.8,51.2,49.2,53.9,26.7,26.5,23,43.4,–,–
COc1ccc2c3c(c4cc(OC)c(OC)cc4c2c1)[C@H](O)[C@@H]1CCCN1C3,0,51.2,24.8,21.2,0,0,23,19.3,–,–
COc1ccc2c3c(c4cc(OC)c(OC)cc4c2c1)[C@@H](O)[C@H]1CCCN1C3,10.2,43.5,38.5,39.6,14.2,7.3,21.6,34.9,–,–
O=C1NCNC(=O)N1,–,–,–,–,–,–,–,–,50,–
CC(=O)N1CN(C(C)=O)C(=O)NC1=O,–,–,–,–,–,–,–,–,50,–
COc1cc2c3c(c4cc(OC)c(OC)cc4c2cc1OC)NC[C@@H]1CCCN1C3,22.7,50,42.5,53.6,20.3,28.5,18.5,44.6,–,–
COc1cc2c3c(c4cc(OC)c(OC)cc4c2cc1OC)NC(=O)[C@H]1CCCN1C3,18.9,32.2,34.9,36.4,21.2,19.7,20,35.7,–,–
COc1cc2cc(CN3CCC[C@H]3C)c3cc(OC)c(OC)cc3c2cc1OC,0,29.8,25.2,39.6,0,13.1,0,25.8,–,–
COc1cc2cc(C(=O)N3CCC[C@H]3C)c3cc(OC)c(OC)cc3c2cc1OC,6.2,38.4,31.3,43.3,9.6,18.9,15.3,30.1,–,–
COc1cc2c3c(c4cc(OC)c(OC)cc4c2cc1OC)C(=O)n1cccc1C3,0,15.3,22.6,21.5,8.5,5.3,0,17.5,–,–
COc1cc2c3c(c4cc(OC)c(OC)cc4c2cc1OC)C(=O)N1CCC[C@H]1C3,14.8,48.1,37,43.5,20.5,23.4,30.9,30.1,–,–
COc1cc2c3c(c4cc(OC)c(OC)cc4c2cc1OC)NC[C@H]1CCCN1C3,28.7,40.4,31.5,46.5,12.6,33.7,23.1,44.6,–,–
COc1cc2c3c(c4cc(OC)c(OC)cc4c2cc1OC)NC(=O)[C@@H]1CCCN1C3,0,34.8,32.9,29.7,22.2,7.6,4.6,31.5,–,–
COc1cc2c3c(c4cc(OC)c(OC)cc4c2cc1OC)[C@H](O)[C@@H]1CCCN1C3,30.6,62.4,57.8,63.7,32.9,20,34.7,61.9,–,–
COc1cc2c3c(c4ccc(O)cc4c2cc1OC)CN1CCC[C@@H]1C3,–,–,–,–,–,–,–,–,–,70
COc1ccc2c3c(c4cc(OC)c(OC)cc4c2c1)C[C@H]1CCCN1C3 [(-)-ANTOFINE],19.4,52.8,42.7,45.5,15.3,20.4,27.4,46,–,–
COc1cc2c3c(c4cc(OC)c(OC)cc4c2cc1OC)CN1CCC[C@H]1C3 [(S)-TYLOPHORINE],37,54.1,50.5,56.8,34.2,28.6,36.9,53.8,–,–
COc1ccc2c3c(c4cc(OC)c(OC)cc4c2c1)C[C@@H]1CCCN1C3 [HYPOESTESTATIN 1],26.7,60.2,51.1,56.4,37.2,28.4,30.5,55.5,–,–
CNCC(=O)N[C@@H](CO)C(=O)N[C@H]1[C@H](O)[C@@H](O)[C@H](n2ccc(N)nc2=O)O[C@@H]1C(N)=O [NINGNANMYCIN],18.9,71.4,68.5,66.6,37.7,25.2,30.4,56,–,–
NC(=O)c1ncn([C@@H]2O[C@H](CO)[C@@H](O)[C@H]2O)n1 [RIBAVIRIN],8.2,40,33.8,38.9,9.8,7.5,12.5,36.7,–,–
COc1cc2c3c(c4cc(OC)c(OC)cc4c2cc1OC)CN1CCC[C@@H]1C3 [TYLOPHORINE],26.4,49.7,39,47.6,15.1,22.5,21.1,44.2,–,–
